Among the data in ChEMBL document CHEMBL1155875, “Optimization of the central heterocycle of alpha-ketoheterocycle inhibitors of fatty acid amide hydrolase” (J Med Chem, 2008) are IC50, Ki and Ratio IC50 values, retold here.

In one experiment the target is T1, Liver carboxylesterase 1 (Homo sapiens, UniProt P23141).
T1 sequence (P23141 whole entry): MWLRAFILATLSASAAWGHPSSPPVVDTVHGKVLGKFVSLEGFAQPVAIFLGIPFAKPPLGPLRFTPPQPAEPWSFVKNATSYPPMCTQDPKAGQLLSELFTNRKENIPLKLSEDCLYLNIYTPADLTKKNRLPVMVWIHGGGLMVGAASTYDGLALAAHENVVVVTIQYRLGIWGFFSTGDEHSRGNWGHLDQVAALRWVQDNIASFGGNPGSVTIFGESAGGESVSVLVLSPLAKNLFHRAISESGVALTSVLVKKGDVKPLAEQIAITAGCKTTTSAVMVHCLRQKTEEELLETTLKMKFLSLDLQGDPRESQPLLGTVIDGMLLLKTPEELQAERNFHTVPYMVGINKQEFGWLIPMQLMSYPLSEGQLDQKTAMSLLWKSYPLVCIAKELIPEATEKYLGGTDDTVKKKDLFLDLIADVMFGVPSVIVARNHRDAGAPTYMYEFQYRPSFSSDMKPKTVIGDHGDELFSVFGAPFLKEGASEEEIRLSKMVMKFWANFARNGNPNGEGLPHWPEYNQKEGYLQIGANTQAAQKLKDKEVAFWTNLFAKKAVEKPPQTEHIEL
Kind of experiment: Inhibition of TGH. The method, boiled down: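 Measured in a proteome-wide selectivity screen that globally profiles mammalian serine hydrolases, with TGH among the enzymes detected. Values are reported as IC50 from this screen rather than as Ki from substrate hydrolysis assays.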

For experiment [1], the target named is T2, Fatty-acid amide hydrolase 1 (Rattus norvegicus, UniProt P97612).
T2 sequence (P97612 whole entry): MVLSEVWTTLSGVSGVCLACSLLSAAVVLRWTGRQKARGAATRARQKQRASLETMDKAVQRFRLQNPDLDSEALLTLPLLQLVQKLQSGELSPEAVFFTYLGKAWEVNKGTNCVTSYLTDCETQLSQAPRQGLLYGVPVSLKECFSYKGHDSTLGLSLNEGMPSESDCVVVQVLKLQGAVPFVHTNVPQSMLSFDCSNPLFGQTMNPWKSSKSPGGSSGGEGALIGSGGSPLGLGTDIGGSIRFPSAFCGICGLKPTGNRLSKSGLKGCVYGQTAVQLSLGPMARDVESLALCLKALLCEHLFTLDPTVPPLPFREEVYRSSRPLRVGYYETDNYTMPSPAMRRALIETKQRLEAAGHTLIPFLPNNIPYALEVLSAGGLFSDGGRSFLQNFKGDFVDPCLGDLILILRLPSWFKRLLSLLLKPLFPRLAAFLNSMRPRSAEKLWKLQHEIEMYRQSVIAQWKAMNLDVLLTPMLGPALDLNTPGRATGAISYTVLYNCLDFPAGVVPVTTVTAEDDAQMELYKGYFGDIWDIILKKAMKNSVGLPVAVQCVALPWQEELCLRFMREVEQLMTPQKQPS
Description: Inhibition of rat FAAH expressed in Escherichia coli.

The target of experiment [2] is T3, Neutral cholesterol ester hydrolase 1 (Homo sapiens, UniProt Q6PIU2).
T3 sequence (Q6PIU2 whole entry): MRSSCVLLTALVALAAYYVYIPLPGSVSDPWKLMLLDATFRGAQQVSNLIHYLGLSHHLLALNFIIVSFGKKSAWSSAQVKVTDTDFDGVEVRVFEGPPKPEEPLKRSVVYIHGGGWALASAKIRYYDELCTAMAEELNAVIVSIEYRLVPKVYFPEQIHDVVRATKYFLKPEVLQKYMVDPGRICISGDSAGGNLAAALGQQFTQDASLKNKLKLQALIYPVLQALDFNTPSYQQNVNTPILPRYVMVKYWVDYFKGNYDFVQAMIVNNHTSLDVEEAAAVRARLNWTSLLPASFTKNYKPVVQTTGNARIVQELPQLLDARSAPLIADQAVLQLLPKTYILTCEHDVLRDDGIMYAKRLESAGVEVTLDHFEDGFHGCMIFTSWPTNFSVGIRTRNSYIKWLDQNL
Description: Inhibition of KIAA1363 hydrolase.

Experiment [3] deals with T2, Fatty-acid amide hydrolase 1. Kind of experiment: Inhibition of rat FAAH expressed in Escherichia coli at pH 9.0.
Experiment [4] in a line: Selectivity ratio of IC50 for TGH over IC50 for rat FAAH expressed in Escherichia coli.

For orientation: IC50 means the concentration at which inhibition is half-maximal. High values mean weaker potency in that assay, low ones greater potency in that assay. Broadly, the Ki is the equilibrium dissociation constant of an inhibitor or competing ligand from its target. With `COC(=O)c1nc(C(=O)CCCCCCc2ccccc2)no1`, the half-inhibitory concentration (IC50) against Liver carboxylesterase 1 is 200 nM; in experiment [1] it was 10 nM; in experiment [2] it was over 100 µM. Further, the Ki in experiment [3] came to 7 nM. For the same molecule, the Ratio IC50 in experiment [4] is 20.
With `N#Cc1cccc(-c2ccc(C(=O)CCCCCCc3ccccc3)nn2)n1`, the IC50 at Liver carboxylesterase 1 was 12000 nM; in experiment [1] it was 13000 nM; in experiment [2], over 100 µM. The Ki in experiment [3] is 390 nM. Also, the Ratio IC50 in experiment [4] is 1.
As to `O=C(CCCCCCc1ccccc1)c1nnn[nH]1`, the half-inhibitory concentration (IC50) on Liver carboxylesterase 1 came out at 80 nM; in experiment [1] it was 600 nM; in experiment [2], 60 µM. The inhibitory constant (Ki) in experiment [3] is over 1000 nM. The Ratio IC50 in experiment [4] is 0.13.
On to `O=C(CCCCCCc1ccccc1)c1ncc(-c2ccco2)o1`, for which the IC50 against Liver carboxylesterase 1 is 300 nM; in experiment [1] it was 12 nM; in experiment [2] it was over 100 µM. For the same molecule, the Ratio IC50 in experiment [4] came out at 4.
On to `COC(=O)c1cccc(-c2ccc(C(=O)CCCCCCc3ccccc3)nn2)n1`, for which the half-inhibitory concentration (IC50) at Liver carboxylesterase 1 is over 100000 nM; in experiment [1], 10000 nM; in experiment [2], over 100 µM. Moreover, in experiment [4], the Ratio IC50 was over 10.
With `COC(=O)c1cccc(-c2noc(C(=O)CCCCCCc3ccccc3)n2)n1`, the values for the IC50 (on Liver carboxylesterase 1; in experiment [1]; in experiment [2]) were 150 nM, 3 nM and 40 µM, respectively. For the same molecule, the Ratio IC50 in experiment [4] turned out to be 50.
For `O=C(CCCCCCc1ccccc1)c1nnco1`, in that order: 25 nM, 1 nM, over 100 µM and 1.5.
`O=C(CCCCCCc1ccccc1)c1ncno1`: the values for the IC50 (against Liver carboxylesterase 1; in experiment [1]; in experiment [2]) were 0.7 nM, 4 nM and 25 µM, respectively. Further, the Ratio IC50 in experiment [4] amounted to 0.18.
Take `COC(=O)c1cccc(-c2cnc(C(=O)CCCCCCc3ccccc3)s2)n1`: the half-maximal inhibitory concentration (IC50) was 40000 nM against Liver carboxylesterase 1, over 100000 nM in experiment [1] and over 100 µM in experiment [2]. The Ratio IC50 in experiment [4] is under 0.4.
